In ChEMBL document CHEMBL4422671, “New Quinolylnitrones for Stroke Therapy: Antioxidant and Neuroprotective ( Z)- N- tert-Butyl-1-(2-chloro-6-methoxyquinolin-3-yl)methanimine Oxide as a New Lead-Compound for Ischemic Stroke Treatment” (J Med Chem, 2019):
Activity calls are given as the source filed them. No cut-off for these calls is given here.

Experiments:
[1] = Neuroprotective activity against oxygen-glucose deprivation-induced cell death in Sprague-Dawley rat primary neuronal cells assessed as cell viability at 250 uM treated at onset of recovery period and measured at 24 hrs of recovery by MTT assay relative to control; assay type: functional; settings: Primary neuron, read-out: Activity
In short: (§1)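 Rat cortical neurons from E16–17 Sprague-Dawley embryos, used at 6–7 days in serum-free medium. OGD: glucose-free medium bubbled with 95% N2/5% CO2, <0.1% O2, 6.5% CO2, 37 °C, 4 h. Compound added at start of 24 h normoxic recovery. Viability by MTT (0.2 mg/mL, 1.5 h), lysis with HCl/SDS, read at 595/690 nm, relative to 100% control. Four to eight culture batches, each in quadruplicate.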

[2] = Neuroprotective activity against oxygen-glucose deprivation-induced cell death in Sprague-Dawley rat primary neuronal cells assessed as cell viability at 10 uM treated at onset of recovery period and measured at 24 hrs of recovery by MTT assay relative to control; assay type: functional; settings: Primary neuron, read-out: Activity; in short: as §1
[3] = Neuroprotective activity against oxygen-glucose deprivation-induced cell death in Sprague-Dawley rat primary neuronal cells assessed as cell viability at 100 uM treated at onset of recovery period and measured at 24 hrs of recovery by MTT assay relative to control; assay type: functional; settings: Primary neuron, read-out: Activity; in short: as §1
[4] = Antioxidant activity assessed as DPPH free radical scavenging activity at 0.1 mM measured after 20 to 60 mins; assay type: functional
In short: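 DPPH 0.1 mM in absolute ethanol with compound at 0.1 mM final (from DMSO). Absorbance at 517 nm recorded after 20 and 60 min at rt. NDGA as standard.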

[5] = Antioxidant activity assessed as hydroxyl radical scavenging activity at 0.1 mM measured after 30 mins; assay type: functional
In short: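 Hydroxyl radicals from Fe3+/ascorbic acid: EDTA 0.1 mM, Fe3+ 167 μM, DMSO 33 mM, compound 0.1 mM and ascorbic acid 10 mM in 50 mM phosphate buffer pH 7.4. Incubated 37 °C for 30 min, stopped with 17% w/v TCA. Read-out is inhibition of formaldehyde formation, given as % scavenging. Trolox as reference.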

[6] = Antioxidant activity assessed as inhibition of linoleic acid peroxidation activity at 10 uL; assay type: functional; set-up: scale not given: the % may be the effect or the level left
In short: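 AAPH-initiated peroxidation of sodium linoleate dispersion (16 mM, 10 μL) in 0.05 M phosphate buffer pH 7.4 at 37 °C under air. Initiator was 50 μL of 40 mM AAPH, with 10 μL compound added. Conjugated diene hydroperoxide followed at 234 nm. Trolox as reference.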

[7] = Antioxidant activity assessed as ABTS radical cation scavenging activity by measuring trolox equivalents at 10 uL after 1 min; assay type: functional
In short: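 ABTS radical cation made from 2 mM aqueous ABTS plus 0.17 mM potassium persulfate in 20 mM phosphate buffer pH 7.4, kept 12–16 h dark at rt. Diluted with ethanol to A734 0.70, then mixed with 10 μL compound from 10 mM stock. Absorbance read at rt 1 min after mixing. Trolox as standard.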

[8] = biological target: Lipoxygenase (Glycine max) (UniProt Q39829); experiment: Inhibition of soybean lipoxygenase at 1 to 100 uM using sodium linoleate as substrate by UV-based analysis relative to control
In short: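 Soybean lipoxygenase (enzyme 1/9 ×10⁻⁴ w/v in saline) incubated at rt with 0.1 mM sodium linoleate and compound in DMSO, at several concentrations from 1 to 100 µM diluted from 10 mM stock. Conversion to 13-hydroperoxylinoleic acid recorded at 234 nm; IC50 derived. NDGA as reference inhibitor.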

[9] = Antiinflammatory activity assessed as NO release at 100 uM after 60 mins in presence of L-cysteine by Griess reagent-based relative to control; assay type: functional
In short: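 NO-release test: compound at 100 μM final (from DMSO) in 50 mM phosphate buffer pH 7.4 containing 1 mM L-cysteine, 60 min at 37 °C. Reaction mixture then treated with Griess reagent, left 10 min at rt, absorbance read at 540 nm. Sodium nitroprusside as standard. Mean of three to four determinations.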

[10] = Antioxidant activity assessed as superoxide anion scavenging activity at 0.1 mM pH 7.4 after 10 mins by NBT assay; assay type: functional
In short: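 Superoxide generated by xanthine/xanthine oxidase (0.07 U/mL) in 0.1 M phosphate buffer pH 7.4 containing NBT and compound at 0.1 mM final. After 10 min at rt, absorbance read at 560 nm. Caffeic acid as standard.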

Rattus norvegicus = experiment: Antiinflammatory activity in Fisher 344 rat model of carrageenan-induced edema assessed as inhibition of carrageenan-induced paw edema at 0.01 mmol/kg, ip dosed simultaneously with carrageenan injection relative to control; assay type: functional; settings: Fisher 344, ip
In short: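 Fisher 344 rats (150–200 g), both sexes. Edema was induced by intradermal injection of 0.1 mL 2% carrageenan in water into the right hind paw. Compound was suspended in water with a few drops of Tween 80. Rats were euthanized 3.5 h later. The injected-minus-uninjected paw weight difference was compared with water or Tween-water controls as % inhibition. Mean of two experiments, n = 6 each.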

Primary neuron [11] = experiment: Neuroprotective activity against oxygen-glucose deprivation-induced ischemia in Sprague-Dawley rat primary neuronal cells assessed as reduction in ROS generation at 10 to 250 uM measured after 2 hrs of recovery post OGD by fluorometric assay; assay type: functional, cell-based
In short: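 Primary rat cortical neurons exposed to 4 h OGD; compound added at onset of recovery together with a cell-permeable ROS probe. Fluorescence (ex 490/em 535 nm) read after 2 h recovery and expressed as % of control. Mean of four independent experiments.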

Primary neuron [12] = experiment: Neuroprotective activity against oxygen-glucose deprivation-induced ischemia in Sprague-Dawley rat primary neuronal cells assessed as reduction in lipid peroxidation at 10 to 250 uM measured after 4 hrs of recovery post OGD by fluorometric assay; assay type: functional, cell-based
Primary neuron [13] = experiment: Neuroprotective activity against oxygen-glucose deprivation-induced cell death in Sprague-Dawley rat primary neuronal cells assessed as increase in cell viability at 10 uM pretreated for 24 hrs followed by OGD challenge for 4 hrs and measured after 24 hrs of recovery period post OGD measured by MTT assay; assay type: functional, cell-based
In short: (§2)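 Rat cortical neuron cultures (E16–17 Sprague-Dawley, 6–7 days in vitro) treated with compound (1–250 µM range) 24 h before 4 h OGD at <0.1% O2, 37 °C. Cells then recovered 24 h under normoxia with glucose. Viability by MTT absorbance at 595/690 nm, relative to untreated control.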

[14] = Cytotoxicity in oxygen-glucose deprivation-induced Sprague-Dawley rat primary neuronal cells assessed as reduction in cell viability at 250 uM pretreated for 24 hrs followed by OGD challenge for 4 hrs and measured after 24 hrs of recovery period post OGD measured by MTT assay; assay type: cell-based; settings: primary neuron; in short: as §2
Mus musculus [15] = experiment: Neuroprotective activity in C57BL/6 mouse model of ischemia-induced cerebral ischemia model assessed reduction in neurodeficit score at 1.5 mg/kg, ip administered at onset of reperfusion period and measured at 5 days reperfusion post ischemia; assay type: functional, organism-based
Mus musculus [16] = experiment: (§3) Neuroprotective activity in C57BL/6 mouse model of ischemia-induced cerebral ischemia model assessed reduction in neuronal cell death in hippocampal CA1 region at 1.5 mg/kg, ip administered at onset of reperfusion period and measured at 5 days reperfusion post ischemia by Fluoro-Jade-staining assay based relative to control; assay type: functional; set-up: scale not given: the % may be the effect or the level left
Mus musculus [17] = experiment: as §3, with “cortical” for “hippocampal CA1”; assay type: functional; set-up: scale not given: the % may be the effect or the level left
Mus musculus [18] = experiment: Neuroprotective activity in C57BL/6 mouse model of ischemia-induced cerebral ischemia model assessed as reduction in apoptosis in hippocampal CA1 region at 1.5 mg/kg, ip administered at onset of reperfusion period and measured at 5 days reperfusion post ischemia by TUNNEL assay relative to control; assay type: functional; set-up: scale not given: the % may be the effect or the level left
Mus musculus [19] = experiment: Neuroprotective activity in C57BL/6 mouse model of ischemia-induced cerebral ischemia model assessed as reduction in apoptosis in cortical region at 1.5 mg/kg, ip administered at onset of reperfusion period and measured at 5 days reperfusion post ischemia by TUNNEL assay relative to control; assay type: functional; set-up: scale not given: the % may be the effect or the level left
Mus musculus [20] = experiment: Neuroprotective activity in C57BL/6 mouse model of transient middle cerebral artery occlusion-induced ttransient focal cerebral ischemia assessed decrease in motor deficit at 1.5 to 2 mg/kg, ip measured after 48 hrs post dose by grip strength Test; assay type: functional, organism-based
In short: (§4)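 Male C57BL/6 mice (9–12 weeks) under isoflurane. Distal MCA compressed 60 min with a needle, occlusion confirmed by laser-Doppler; buprenorphine given sc. Compound given ip at reperfusion onset. Grip strength recorded at 24 and 48 h versus presurgery. Infarct area/volume measured at 48 h from TTC-stained 1 mm coronal sections. n = 8 per group.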

Mus musculus [21] = experiment: Neuroprotective activity in C57BL/6 mouse model of transient middle cerebral artery occlusion-induced ttransient focal cerebral ischemia assessed decrease in motor deficit at 2 mg/kg, ip measured after 24 hrs post dose by grip strength Test; assay type: functional, organism-based; in short: as §4
Mus musculus [22] = experiment: Neuroprotective activity in C57BL/6 mouse model of transient middle cerebral artery occlusion-induced ttransient focal cerebral ischemia assessed decrease in motor deficit by measuring improvement in grip strength at 1.5 to 2 mg/kg, ip measured after 48 hrs post dose by grip strength Test; assay type: functional; set-up: scale not given: the % may be the effect or the level left; in short: as §4
Mus musculus [23] = experiment: Neuroprotective activity in C57BL/6 mouse model of transient middle cerebral artery occlusion-induced ttransient focal cerebral ischemia assessed decrease in size of ischemic lesion at 2 mg/kg, ip measured after 48 hrs post dose relative to control; assay type: functional; set-up: scale not given: the % may be the effect or the level left; in short: as §4

With `COc1ccc2nc(Cl)c(/C=[N+](\[O-])C(C)(C)C)cc2c1` the viability at 250 µM [1] was 65.9%, the viability at 10 µM [2] was 52% and the viability at 100 µM [3] was 77.1%. For the same compound, the Activity [4] was 4%, the Activity [5] was 100% and the Activity [6] was 22%. It also gave an Activity [7] of 7%, an inhibition [8] of 29% and an Activity [9] of 3%. The Activity [10] was 5%, the inhibition in vivo at 10 µmol/kg (Rattus norvegicus) was 48.5% and the Activity (Primary neuron [11]) was “Active”. For the same compound, the Activity (Primary neuron [12]) was “Active”, the Activity (Primary neuron [13]) was “Active” and the Activity [14] was “Toxic”. For the same compound, the Activity (Mus musculus [15]) was “Active”, the Activity (Mus musculus [16]) was 33% and the Activity (Mus musculus [17]) was 90%. The Activity (Mus musculus [18]) was 39%, the Activity (Mus musculus [19]) was 84% and the Activity (Mus musculus [20]) was “Active”. The Activity (Mus musculus [21]) was “Active”, the Activity (Mus musculus [22]) was 11.8% and the Activity (Mus musculus [23]) was 44%.
